Series [1] can be described thus: Metabolic stability in dog liver microsomes assessed as half life measured upto 120 mins. In kind it is ADME, Canis lupus familiaris, Microsome. The conditions noted are these: for half-life: liver microsomes. A general note: Liver microsomes are a subcellular fraction often used to study metabolism.
A short description of series [2]: AUC (0 to 24 hrs) in mouse at 3 mg/kg, po measured for 24 hrs. It is filed as ADME, organism-based. Further details: route oral, time 24 hrs, dose 3 mg/kg. The conditions noted are these: in vivo.
A short description of series [3]: Antitumor activity against human JJN-3R cells xenografted in mouse assessed as tumor growth inhibition at 1 mg/kg, po qd administered for 7 days beginning 8 days after tumor-cell implantation. The note with it: 168 h, time 7 day, read-out: TGI. It is filed as functional. Summed up:
(§1)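 JJN3R multiple myeloma xenograft in mice. Oral dosing once daily for 7 days began 8 days after tumor-cell implantation, on established tumors. Read-out was % tumor growth inhibition, and the minimum efficacious dose was identified.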

A short description of series [4]: Antitumor activity against human JJN-3R cells xenografted in po dosed mouse assessed as tumor growth inhibition administered qd for 7 days beginning 8 days after tumor-cell implantation. The conditions noted are these: 168 h, time 7 day, read-out: MED. It is filed as functional. Summed up: as §1
A general note: In xenograft studies the graft and the host belong to different species.

Series [5] can be described thus: Metabolic stability in rat liver microsomes assessed as half life measured upto 120 mins. It is filed as ADME, Microsome.
Series [6] in a line: Metabolic stability in mouse liver microsomes assessed as half life measured upto 120 mins. It is filed as ADME, Microsome.
Series [7] in a line: Metabolic stability in monkey liver microsomes assessed as half life measured upto 120 mins. In kind it is ADME, Macaca mulatta, Microsome. The note with it: rhesus monkey.
Series [8] is described as follows: Antiproliferative activity against Velcade-resistant human JJN-3R cells assessed as reduction in cell viability. It is filed as functional, cell-based. The gist of the method:
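Multiple myeloma cell proliferation assay in the Velcade-resistant JJN3R line; IC50 taken from proliferation.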

For series [9], the target named is T1, Bromodomain-containing protein 4 (Homo sapiens, UniProt O60885). The experiment in a line: Inhibition of BRD4 (unknown origin) assessed as reduction in c-Myc expression. The gist of the method:
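Functional c-Myc assay with MYC expression as the read-out; IC50 in nM, reported as mean ± SEM.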

Series [10] is described as follows: Metabolic stability in human liver microsomes assessed as half life measured upto 120 mins. It is filed as ADME, Microsome.
The nature of series [11]: Protein binding in human serum assessed as free fraction. In kind it is ADME, cell-free.
Series [12] has as its target T1, Bromodomain-containing protein 4. Put plainly: Inhibition of BRD4 (unknown origin). The gist of the method: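 BRD4 binding assay; IC50 in nM, reported as mean ± SEM.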
The nature of series [13]: Solubility of the compound in phosphate buffer at pH 6.5. In kind it is physicochemical. The gist of the method:
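Solubility measured in 50 mM phosphate buffer at pH 6.5; reported in µg/mL.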

Series [14] is described as follows: Permeability of the compound at pH 7.4 by PAMPA. In kind it is ADME. The conditions noted are these: read-out: permeability. Summed up:
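PAMPA run at pH 7.4; permeability reported in nm/sec.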

Series [15] is described as follows: Antitumor activity against human JJN-3R cells xenografted in mouse assessed as tumor growth inhibition at 4 mg/kg, po qd administered for 7 days beginning 8 days after tumor-cell implantation. It is filed as functional. The conditions noted are these: 168 h, time 7 day, read-out: TGI. The gist of the method:
as §1

A short description of series [16]: Antitumor activity against human JJN-3R cells xenografted in mouse assessed as tumor growth inhibition at 2 mg/kg, po qd administered for 7 days beginning 8 days after tumor-cell implantation. In kind it is functional. The conditions noted are these: 168 h, time 7 day, read-out: TGI. The gist of the method: as §1

In brackets after ≈: the same amount, converted by molar mass.

We go through 11 molecules from ChEMBL document CHEMBL4808188, “Development of BET inhibitors as potential treatments for cancer: A search for structural diversity” (Bioorg Med Chem Lett, 2021).

`[2H]C([2H])([2H])c1nnn(C)c1-c1cnc2c3ccc(C(C)(C)O)c(F)c3n([C@H](c3ncccc3F)C3CCOCC3)c2c1`: the half-life in series [1] is 37 min; in series [5] it was 47 min; in [6], 16 min; in [7], 22 min; in [10], 75 min. The AUC(0-t) at 24 h in [2] was 10.9 µM·h. Besides, the inhibition in vivo at 1 mg/kg in series [3] was determined as 91%. In addition, the minimal effective dose in series [4] turned out to be 1 mg/kg. The IC50 in series [8] is 1.7 nM; in [9], 0.9 nM; in series [12] it was 0.6 nM. Besides, the fraction unbound in [11] stood at 0.06. In series [13], this molecule yielded a solubility of 91 µg/mL (≈ 170 µM). The Papp in series [14] worked out at 42 ×10⁻⁶ cm/s.

With `[2H]C([2H])([2H])c1nnn(C)c1-c1cnc2c3ccc(C(C)(C)O)cc3n([C@H](c3ncccc3F)C3CCOCC3)c2c1`, the half-life amounted to 36 min in [1]; 48 min in series [5]; 24 min in series [6]; 22 min in [7]; 79 min in series [10]. The IC50 in series [8] stood at 3.6 nM; in [9], 1 nM; in series [12] it was 0.9 nM. The fraction unbound in [11] was 0.04. For the same molecule, the Papp in series [14] came out at 27 ×10⁻⁶ cm/s.

On to `Cc1nnn(C)c1-c1cnc2c3ccc(C(C)(C)O)cc3n(C(c3cnn[nH]3)C3CCOCC3)c2c1` (configuration not stated), for which the half-inhibitory concentration (IC50) in series [8] turned out to be 710 nM; in [9], 210 nM; in series [12], 27 nM. The Papp in series [14] came to 12 ×10⁻⁶ cm/s.

Take `[2H]C([2H])([2H])c1nnn(C)c1-c1cnc2c3c(F)cc(C(C)(C)O)cc3n([C@H](c3cc(C)on3)C3CCOCC3)c2c1`: the half-life worked out at 71 min in series [1]; 33 min in [5]; 17 min in series [6]; 34 min in series [7]; 120 min in series [10]. The half-inhibitory concentration (IC50) in [8] came out at 3.9 nM; in [9], 2.8 nM. Moreover, the Papp in [14] stood at 41 ×10⁻⁶ cm/s.

As for `Cc1cc([C@H](C2CCOCC2)n2c3cc(C(C)(C)O)ccc3c3ncc(-c4c(C)nnn4C)cc32)no1`, the half-life was found to be 38 min in series [1]; 26 min in series [5]; 10 min in [6]; 16 min in series [7]; 61 min in [10]. Further, the values for the IC50 in series [8], in series [9] and in [12] were 11 nM, 2.8 nM and 1.6 nM, respectively. The Papp in series [14] came out at 35 ×10⁻⁶ cm/s.

Regarding `[2H]C([2H])([2H])c1nnn(C)c1-c1cnc2c3cc(F)c(C(C)(C)O)cc3n([C@H](c3ccccc3)C3CCOCC3)c2c1`, the t1/2 in series [1] (microsomes, 2 h) worked out at 32 min. Further, the AUC(0-t) at 24 h in series [2] was 12.6 µM·h. Besides, the half-life in series [5] is 46 min; in series [6], 41 min; in series [7], 19 min; in [10], 52 min. Further, the IC50 is 6 nM in series [8], 2 nM in [9] and 0.9 nM in series [12]. Further, the inhibition in vivo at 4 mg/kg in series [15] turned out to be 78%. Further, the fraction unbound in series [11] was determined as 0.01. In addition, the inhibition in vivo at 2 mg/kg in series [16] was determined as 77%. The concentration in solution in series [13] (solubility) was 4 µg/mL (≈ 7.74 µM). The Papp in [14] was 69 ×10⁻⁶ cm/s.

For `[2H]C([2H])([2H])c1nnn(C)c1-c1cnc2c3ccc(C(C)(C)O)cc3n([C@H](c3cc(C)on3)C3CCOCC3)c2c1`, the half-life in series [1] was found to be 75 min; in series [5], 33 min; in series [6] it was 30 min; in series [7], 37 min; in series [10] it was 64 min. Also, the values for the IC50 in series [8], in series [9] and in series [12] were 9.9 nM, 2.1 nM and 1.2 nM, respectively. The fraction unbound in [11] came to 0.14. The Papp in series [14] was found to be 26 ×10⁻⁶ cm/s.

In the case of `[2H]C([2H])([2H])c1nnn(C)c1-c1cnc2c3ccc(C(C)(C)O)cc3n([C@H](c3ccc(Cl)cn3)C3CCOCC3)c2c1`, the half-life in [1] amounted to 61 min; in series [5], 62 min; in series [6], 35 min; in series [7], 37 min; in series [10], 55 min. Besides, the IC50 in series [8] turned out to be 4.8 nM; in [9], 1.2 nM; in series [12], 1 nM. Moreover, the inhibition in vivo at 4 mg/kg in series [15] is 76%. Further, the fraction unbound in series [11] turned out to be 0.06. For the same molecule, the Papp in series [14] stood at 61 ×10⁻⁶ cm/s.

As to `[2H]C([2H])([2H])c1nnn(C)c1-c1cnc2c3cc(F)c(C(C)(C)O)cc3n([C@H](c3cc(C)on3)C3CCOCC3)c2c1`, the half-life came to 33 min in series [1]; 3 min in [5]; 26 min in series [6]; 21 min in series [7]; 54 min in series [10]. Further, the IC50 in series [8] turned out to be 14 nM; in series [9] it was 2.2 nM; in series [12] it was 1.4 nM. Moreover, the Papp in [14] is 69 ×10⁻⁶ cm/s.

For `Cc1cc([C@H](C2CCOCC2)n2c3cc(C(C)(C)O)ccc3c3ncc(-c4c(C)nnn4C)cc32)n(C)n1`, the half-life in [1] came out at 52 min; in [5], 59 min; in series [6] it was 50 min; in series [7], 36 min; in [10], 83 min. The figures for the IC50 in [8], in series [9] and in series [12] were 55 nM, 7.1 nM and 2.3 nM, respectively. The Papp in [14] turned out to be 15 ×10⁻⁶ cm/s.

In the case of `[2H]C([2H])([2H])c1nnn(C)c1-c1cnc2c3ccc(C(C)(C)O)c(F)c3n([C@H](c3cc(C)on3)C3CCOCC3)c2c1`, the half-life worked out at 52 min in [1]; 30 min in series [5]; 30 min in [6]; 23 min in [7]; 79 min in series [10]. In [2], this molecule returned an AUC(0-t) at 24 h of 8.7 µM·h. The minimal effective dose in [4] stood at 4 mg/kg. Moreover, the IC50 in series [8] came to 13 nM; in series [9] it was 3.9 nM; in series [12] it was 2 nM. Moreover, the inhibition in vivo at 4 mg/kg in series [15] amounted to 71%. In addition, the fraction unbound in [11] was 0.16. This molecule also had a solubility in series [13] of 120 µg/mL (≈ 230 µM). In addition, the Papp in series [14] came to 80 ×10⁻⁶ cm/s.

Usually half-life stands for the time in which the quantity being followed falls by half. By AUC(0-t) is commonly meant the area under the concentration-time curve up to a stated or last time point. Broadly, the IC50 is the concentration that gives 50% inhibition. One may read the fraction unbound as the share of the substance not bound to proteins or other matrix. The term solubility denotes the concentration that dissolves in the medium under given conditions.
